Converted amounts (≈) assume the structure as drawn.
Legend:
[1] = system: Staphylococcus aureus; experiment: Antimicrobial activity against methicillin-susceptible Staphylococcus aureus by agar dilution CLSI method; type: functional
Procedure, shortened: (§1)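 CLSI agar dilution MIC against S. aureus clinical isolates. Calcium was added to the medium for daptomycin testing. Vancomycin plates were read after a full 24-h incubation.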

[2] = system: Staphylococcus aureus; experiment: Antimicrobial activity against methicillin-resistant Staphylococcus aureus by agar dilution CLSI method; type: functional; procedure, shortened: as §1

| Compound | MIC50 [1] | MIC90 [1] | MIC50 [2] | MIC90 [2] |
| --- | --- | --- | --- | --- |
| C[C@H]1COc2c(N3CCN(C)CC3)c(F)cc3c(=O)c(C(=O)O)cn1c23.C[C@H]1COc2c(N3CCN(C)CC3)c(F)cc3c(=O)c(C(=O)O)cn1c23.O [LEVOFLOXACIN] | 0.25 µg/mL | 4 µg/mL | 1 µg/mL | > 32 µg/mL |
| CC[C@H]1OC(=O)[C@H](C)[C@@H](O[C@H]2C[C@@](C)(OC)[C@@H](O)[C@H](C)O2)[C@H](C)[C@@H](O[C@@H]2O[C@H](C)C[C@H](N(C)C)[C@H]2O)[C@](C)(O)C[C@@H](C)CN(C)[C@H](C)[C@@H](O)[C@]1(C)O [AZITHROMYCIN] | 1 µg/mL (≈ 1.34 µM) | > 64 µg/mL | > 64 µg/mL |  |

Source: ChEMBL document CHEMBL1137665, “Antistaphylococcal activity of CG400549, a new experimental FabI inhibitor, compared with that of other agents” (2007)
